Sampled rows, rich in hits. Any-hit rate of the full collection: about 1.4%.
MOR-DOR ag: agonists of human mu-delta opioid receptor heterodimerization; activation, % at 9.3 µM; hit rate 0.3% among 340,000; cells, OPRM1-OPRD1 heterodimerization, luminescence; P35372+P41143; AID 504326; in the data active = activation above about 18%
Lipid droplet: modulators of hepatic lipid droplet formation; AML12 mouse hepatocytes, oleate lipid droplets, BODIPY imaging; inhibition, % at 6.5 µM; hit rate 0.4% among 240,000; AID 1656;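 active = lipid droplet intensity inhibited by at least 50%, with more than 500 cells counted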
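Material – AML12 mouse liver cells · Also added – oleate loading, 100 µM · Compound dosing – 6.5 µM single-point dosing · Times – overnight treatment with compound plus oleate · Measured by – fluorescence imaging, 20x objective, two fields per well · Read-out – percent inhibition of filter-corrected integrated lipid droplet intensity per well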
MOR-DOR inv ag: inverse agonists of human mu-delta opioid receptor heterodimerization; P35372+P41143; cell-based MOR-DOR heterodimer luminescence, inverse agonism; inhibition, % at 9.3 µM; hit rate 0.21% among 340,000; AID 504357; in the data active = inhibition above about 22%, passing the limit was not always enough
HTR5A ag: counter-screen for OPRM1-OPRD1 agonists: human HTR5A agonism | activation, % at 9.3 µM | AID 504692 | HTR5A agonist assay, luminescence, cell-based | hit rate 0.61% among 340,000 | P47898; in the data active = activation mostly above about 9.5%, no sharp cut-off; inactive = mostly below about 7.6%
Target sequence (P47898 whole entry, looked up): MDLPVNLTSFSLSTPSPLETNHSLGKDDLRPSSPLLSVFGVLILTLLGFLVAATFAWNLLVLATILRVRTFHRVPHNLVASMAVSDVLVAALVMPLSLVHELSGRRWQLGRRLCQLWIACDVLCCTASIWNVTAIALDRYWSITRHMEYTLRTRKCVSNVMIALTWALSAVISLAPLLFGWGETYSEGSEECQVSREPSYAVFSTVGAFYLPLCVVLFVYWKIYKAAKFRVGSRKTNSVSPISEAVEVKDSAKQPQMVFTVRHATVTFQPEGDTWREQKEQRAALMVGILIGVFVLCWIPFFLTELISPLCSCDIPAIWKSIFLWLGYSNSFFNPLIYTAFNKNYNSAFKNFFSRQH
HTR5A inv ag: inverse agonist of human HTR5A in OPRM1-OPRD1 counter-screen. hit rate 0.083% among 340,000. P47898. AID 504634. inhibition, % at 9.3 µM. HTR5A cell line, luminescence, inverse agonism; in the data active = inhibition mostly above about 23%, no sharp cut-off; inactive = mostly below about 18%
MOR-DOR inv conf: OPRM1-OPRD1 heterodimer inverse agonism, confirmation. shares compounds with MOR-DOR inv ag. cells expressing OPRM1/OPRD1 heterodimer, luminescence. inhibition, % at 9.3 µM. hit rate 20% among 580. AID 504900; in the data active = inhibition above about 32%
HTR5A inv count: HTR5A inverse agonism, opioid heterodimer counter-screen; shares compounds with MOR-DOR inv ag; HTR5A-expressing cells, luminescence; inhibition, % at 9.3 µM; 580 tested, under 10 active; AID 504914; call rule not given here
Each line names hits and unclear results; the compound was inactive in the other large screens (follow-up assays come after a bar, where shown).

CCN(CC)C(=O)CN1C(=O)c2cccc3cccc1c23	none
FC(F)(F)c1cnc(NNC(=S)Nc2cccnc2)c(Cl)c1	MOR-DOR inv ag 66.3 | MOR-DOR inv conf 44.8 | HTR5A inv count inactive
CN(Cc1ccco1)C(=O)c1ccc(OC2CCN(Cc3ccccn3)CC2)cc1	none
C=CCn1c(=O)c2c(nc3n2CC(C)CN3c2cccc(OC)c2)n(C)c1=O (stereo not given)	MOR-DOR inv ag 35.6 (no result: Lipid droplet) | MOR-DOR inv conf inactive | HTR5A inv count inactive
C=CCn1c(Cc2ccccc2)nc2c(cnn2-c2ccccc2)c1=O	none
CCOc1ccc(NS(=O)(=O)c2ccc(C(=O)NCC(c3ccc(OC)cc3)N3CCCC3)cc2)cc1 (stereo not given)	MOR-DOR inv ag 25.7 (no result: Lipid droplet) | MOR-DOR inv conf inactive | HTR5A inv count inactive
Cc1ccc(C(=O)C(C)OC(=O)c2n[nH]c(=O)c3ccccc23)cc1 (stereo not given)	none
COc1ccc(NC(=O)Nc2cccc3c2O[C@H](CN(C)C(=O)NC(C)C)[C@@H](C)CN([C@H](C)CO)C3=O)cc1	none (no result: Lipid droplet)
Cc1cc(C)cc(NC(=O)c2cccc3c2C(=O)N(C2CCCCC2)C3)c1	none
O=C(COC(=O)c1ccccc1F)c1ccc(-n2nncc2-c2ccco2)cc1	MOR-DOR inv ag 32.8 (no result: Lipid droplet) | MOR-DOR inv conf inactive | HTR5A inv count inactive
O=C(CCc1ccccc1)OCC(=O)c1cccc([N+](=O)[O-])c1	MOR-DOR inv ag 54.3 | MOR-DOR inv conf 31.2 | HTR5A inv count inactive
NN=C1C(=O)c2cccc3cccc1c23	MOR-DOR inv ag 57.2 (no result: Lipid droplet) | MOR-DOR inv conf inactive | HTR5A inv count inactive
CCN(c1ccccc1)S(=O)(=O)c1cc2c3c(c1)CCN3C(=O)CC2	none (no result: Lipid droplet)
COc1ccc(CNC(=O)CCc2nnc3ccc(NCCCN4CCCC4=O)nn23)cc1	none
COCCC(=O)N1CCC(C(=O)Nc2ccc(Oc3ccccc3)nc2)CC1	none
CCOc1ccccc1NC(=O)N1CCC(NC(=O)C2CCCCC2)CC1	none
O=C(Cc1ccccc1)NCC(=O)OCC(=O)c1cccc([N+](=O)[O-])c1	MOR-DOR inv ag 64.4 | MOR-DOR inv conf 58.1 | HTR5A inv count inactive
CCCn1c2ccccc2c2nnc(SCC(=O)Nc3ncccn3)nc21	MOR-DOR inv ag 31.7 | MOR-DOR inv conf inactive | HTR5A inv count inactive
Cn1c(SSc2ccc(-c3cccnc3)n2C)ccc1-c1cccnc1	MOR-DOR inv ag 41.1 (no result: Lipid droplet) | MOR-DOR inv conf inactive | HTR5A inv count inactive
CC(C)(C)c1cc(C(=O)NCC(=O)OCC(=O)c2cccc([N+](=O)[O-])c2)cc(C(C)(C)C)c1	MOR-DOR inv ag 46.3 | MOR-DOR inv conf 37.3 | HTR5A inv count 52.2
O=C(CN1C(=O)c2ccccc2C1=O)NCC(=O)OCC(=O)c1cccc([N+](=O)[O-])c1	MOR-DOR inv ag 72.7 | MOR-DOR inv conf 45.2 | HTR5A inv count inactive
O=C(CN1C(=O)C2C3CC(C(Br)C3Br)C2C1=O)OCC(=O)c1cccc([N+](=O)[O-])c1 (stereo not given)	MOR-DOR inv ag 60.9 | MOR-DOR inv conf 37.8 | HTR5A inv count inactive
O=C(O)C1CC=CCC1C(=O)Nc1cccc(Cl)c1 (stereo not given)	none (no result: Lipid droplet)
O=[N+]([O-])c1ccccc1CS(=O)(=O)c1ccccc1	none (no result: Lipid droplet)
COc1ccc(N2C(=O)CC2(/C=C/c2ccccc2OC)C(=O)NC2CCCC2)cc1 (stereo not given)	none
N#Cc1c(-c2ccc(Cl)cc2)n(O)c2ccccc12	none (no result: Lipid droplet)
O=C1NC(=O)/C(=C\c2ccc(N3CCOCC3)o2)N1	none
COc1cccc(C(=O)O/N=C(\N)c2ccccn2)c1	none (no result: Lipid droplet)
CC(C)(C)c1ccc(C2CC2C(=O)N/N=C\c2cc3ccccc3nc2Cl)cc1 (stereo not given)	none (no result: Lipid droplet)
COC(=O)c1[nH]c(=O)c2ccccc2c1O	MOR-DOR inv ag 42.3 | MOR-DOR inv conf inactive | HTR5A inv count inactive
C=CCn1c(-c2cc3cccc(OC)c3o2)n[nH]c1=S	none
Cc1cc(C)nc(NNS(=O)(=O)c2c(F)cc(F)cc2Br)n1	MOR-DOR inv ag 31.4 (no result: Lipid droplet) | MOR-DOR inv conf inactive | HTR5A inv count inactive
COc1ccc(C[C@@H]2OC3(C=CC(=O)C=C3)O[C@H]2Cc2ccc(OC)cc2)cc1	MOR-DOR inv ag 38.5 (no result: Lipid droplet) | MOR-DOR inv conf inactive | HTR5A inv count inactive
CCn1c(=O)c(C(=O)NCc2ccc(F)cc2)c(O)c2ccccc21	none
O=C(CN1C(=O)C(=O)c2ccccc21)c1ccc(Cl)cc1	MOR-DOR inv ag 45.9 | MOR-DOR inv conf inactive | HTR5A inv count inactive
CC(NC(=O)C(C)N1CCN(S(=O)(=O)c2ccccc2)CC1)c1ccccc1 (stereo not given)	none (no result: Lipid droplet)
O=C(Nc1ncccc1Cl)c1cc2ccccc2o1	none
O=C(CN1C(=O)C2CC=CCC2C1=O)OCC(=O)c1ccc(Cl)c([N+](=O)[O-])c1 (stereo not given)	MOR-DOR inv ag 89.5, HTR5A inv ag 38.2 | MOR-DOR inv conf 59.1 | HTR5A inv count inactive
CC(C)C1OC2c3cccc4cccc(c34)C2N1c1ccccc1 (stereo not given)	MOR-DOR inv ag 65.1 | MOR-DOR inv conf inactive | HTR5A inv count inactive
O=C(O)c1ccc2c(=O)n3c(nc2c1)/C(=C/c1ccc(Cl)c(Cl)c1)CC3	none (no result: Lipid droplet)
COc1cccc2cc(C(=O)N3CCc4ccccc43)c(=O)oc12	none
Cc1ccccc1NC(=S)NNc1ncc(C(F)(F)F)cc1Cl	MOR-DOR inv ag 45.5 | MOR-DOR inv conf 33.0 | HTR5A inv count inactive
O=C(CN1C(=O)C(=O)c2ccccc21)OCN1C(=O)c2ccccc2C1=O	none
N#C/C(=C\c1ccncc1)c1nc2ccccc2c(=O)[nH]1	MOR-DOR inv ag 32.8 | MOR-DOR inv conf inactive | HTR5A inv count inactive
Cc1ccc(S(=O)(=O)N2CCCCC2)cc1C(=O)NCc1ccc(S(N)(=O)=O)cc1	none (no result: Lipid droplet)
Cc1cccc(C)c1NC(=S)NNc1ncc(C(F)(F)F)cc1Cl	MOR-DOR inv ag 31.5 | MOR-DOR inv conf inactive | HTR5A inv count inactive
Cc1ccc(C(c2sc3nc(C)nn3c2O)N2CC(C)OC(C)C2)cc1 (stereo not given)	none
CCn1c(SCC(=O)NC2CC2)nnc1-c1ccc(OC)cc1	none
Fc1ccccc1NC(=S)NNc1ncc(C(F)(F)F)cc1Cl	MOR-DOR inv ag 44.5 | MOR-DOR inv conf inactive | HTR5A inv count inactive
Cc1c(Cl)cccc1NC(=S)NNc1ncc(C(F)(F)F)cc1Cl	MOR-DOR inv ag 43.4 (no result: Lipid droplet) | MOR-DOR inv conf inactive | HTR5A inv count inactive
CCOc1ccc2nc(-c3cc(NC(C)=O)ccc3O)sc2c1	MOR-DOR inv ag 27.0 | MOR-DOR inv conf inactive | HTR5A inv count inactive
O=C(CSCc1ccccc1Br)NNC(=S)NCc1ccco1	none
